Measurements as given in ChEMBL document CHEMBL5370647 (J Med Chem, 2023).
pKd: −log10 of the molar value. ≈ marks a conversion by molar mass, not a printed value.

How the values were obtained:
[1] = test system: Mycobacterium tuberculosis; experiment: Antitubercular activity against non-replicating Mycobacterium tuberculosis H37Rv expressing luxCDAB assessed as inhibition of bacterial growth incubated for 7 days under hypoxia conditions followed by incubation in normoxia conditions for 5 days by luminescence based analysis; type: functional; details: 288 h, time 12 day
TGF-beta receptor type-1 = biological target: T1, TGF-beta receptor type-1 (Homo sapiens, UniProt P36897); experiment: Binding affinity to wild type human partial length TGFBR1 (D179 to M503 residues) expressed in bacterial expression system by KINOMEscan assay
T1 sequence (P36897 whole entry): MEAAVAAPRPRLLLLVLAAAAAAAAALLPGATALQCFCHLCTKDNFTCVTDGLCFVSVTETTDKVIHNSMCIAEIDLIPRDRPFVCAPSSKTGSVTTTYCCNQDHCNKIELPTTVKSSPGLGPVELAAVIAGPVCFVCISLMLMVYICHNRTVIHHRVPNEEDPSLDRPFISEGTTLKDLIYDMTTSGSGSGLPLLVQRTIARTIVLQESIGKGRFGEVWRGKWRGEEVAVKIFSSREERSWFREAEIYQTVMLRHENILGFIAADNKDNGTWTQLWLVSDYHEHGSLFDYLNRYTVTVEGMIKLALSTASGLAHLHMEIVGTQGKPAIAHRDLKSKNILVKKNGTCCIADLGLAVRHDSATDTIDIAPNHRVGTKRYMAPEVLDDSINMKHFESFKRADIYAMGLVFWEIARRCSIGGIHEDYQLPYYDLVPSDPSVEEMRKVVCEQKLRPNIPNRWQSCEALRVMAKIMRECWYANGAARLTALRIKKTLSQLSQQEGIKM

[2] = Metabolic stability of the compound in CD-1 mouse liver microsomes at 5 uM by LC-TOF/MS analysis; type: ADME, Microsome
Summary of the method: (§1)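 Mouse liver microsomes incubated with compound in the presence of NADPH. Read-out is % parent compound remaining after 30 min.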

[3] = Metabolic stability of the compound in CD-1 mouse liver microsomes assessed as parent compound remaining at 5 uM preincubated for 5 mins followed by NADPH addition and measured after 30 mins by LC-TOF/MS analysis; type: ADME, Microsome; details: time 35 min, read-out: Stability; summary of the method: as §1
[4] = test system: Mycobacterium tuberculosis; experiment: Antitubercular activity against Mycobacterium tuberculosis H37Rv constitutively expressing GFP assessed as inhibition of bacterial growth at 20 uM incubated for 7 days by fluorescence based analysis; type: functional; details: 168 h, time 7 day
[5] = test system: Mycobacterium tuberculosis; experiment: Antitubercular activity against replicating Mycobacterium tuberculosis H37Rv constitutively expressing GFP assessed as inhibition of bacterial growth under normoxia conditions incubated for 3 weeks by spot assay; type: functional; details: 504 h
[6] = test system: Mycobacterium tuberculosis; experiment: Antitubercular activity against non-replicating Mycobacterium tuberculosis H37Rv constitutively expressing GFP assessed as inhibition of bacterial growth incubated for 7 days under hypoxic condition followed by incubation in aerobic conditions for 1 to 5 days by spot assay; type: functional; details: time 8-12 day

Row | Compound | MIC50 [1] | MIC90 [1] | also measured
1 | Cc1cccc(-c2nc(Nc3ccc4ncoc4c3)c3ccccc3n2)n1 | 0.3 µM (≈ 0.106 µg/mL) | 5 µM (≈ 1.77 µg/mL) | 
2 | Cc1cccc(-c2nc(Nc3ccc4nc(C)sc4c3)c3ccccc3n2)n1 | < 0.3 µM | 0.3 µM (≈ 0.115 µg/mL) | pKd (TGF-beta receptor type-1): < 5.00; Stability [2]: Stable; remaining at 0.5 h, 5 µM [3]: 18%
3 | CSc1cccc(Nc2nc(-c3cccc(C)n3)nc3ccccc23)c1 | < 0.3 µM | 1.3 µM (≈ 0.466 µg/mL) | 
4 | Cn1cncc1-c1cc2c(Nc3ccc(OCc4ccccc4)cc3)ncnc2cn1 |  |  | inhibition at 20 µM [4]: > 90%; MIC50 [5]: 5 µM (≈ 2.04 µg/mL); MIC90 [5]: > 20 µM
5 | COc1ccc(Nc2nc(-c3cccc(C)n3)nc3ccccc23)cc1 | < 0.3 µM | 1.3 µM (≈ 0.445 µg/mL) | pKd (TGF-beta receptor type-1): < 5.00
6 | Cc1cccc(-c2nc(Nc3ccc4scnc4c3)c3ccccc3n2)n1 | < 0.3 µM | 1.3 µM (≈ 0.48 µg/mL) | pKd (TGF-beta receptor type-1): < 5.00
7 | Cc1cccc(-c2nc(Nc3ccncc3)c3cc(O)ccc3n2)n1 | 1 µM (≈ 0.329 µg/mL) | 2.5 µM (≈ 0.823 µg/mL) | Stability [2]: Stable; remaining at 0.5 h, 5 µM [3]: 20%
8 | FC(F)(F)c1cccc(-c2nc(Nc3ccncc3)c3ccccc3n2)n1 | 1 µM (≈ 0.367 µg/mL) | 5 µM (≈ 1.84 µg/mL) | Stability [2]: Stable; remaining at 0.5 h, 5 µM [3]: 29%
9 | c1ccc(-c2nc(Nc3ccncc3)c3ccccc3n2)nc1 | 1 µM (≈ 0.299 µg/mL) | 2.5 µM (≈ 0.748 µg/mL) | Stability [2]: Stable; remaining at 0.5 h, 5 µM [3]: 20%
10 | COc1cncc(-c2nc(Nc3ccncc3)c3ccccc3n2)n1 | 5 µM (≈ 1.65 µg/mL) | > 10 µM | 
11 | c1cnc(-c2nc(Nc3ccncc3)c3ccccc3n2)nc1 | 2.5 µM (≈ 0.751 µg/mL) | > 10 µM | 
12 | Fc1cccc(-c2nc(Nc3ccncc3)c3ccccc3n2)n1 | 1 µM (≈ 0.317 µg/mL) | 5 µM (≈ 1.59 µg/mL) | Stability [2]: Stable; remaining at 0.5 h, 5 µM [3]: 18%
13 | Fc1cccc(-c2nc(Nc3ccncc3)c3ccccc3n2)c1 | > 10 µM | > 10 µM | 
14 | Cc1cccc(-c2nc(Nc3ccc4c(c3)nnn4C)c3ccccc3n2)n1 | < 0.3 µM | 1.3 µM (≈ 0.478 µg/mL) | pKd (TGF-beta receptor type-1): < 5.00; Stability [2]: Stable; remaining at 0.5 h, 5 µM [3]: 28%
15 | Cc1ccc(NC(=O)c2ccnc(N3CCN(C)CC3)c2)cc1-c1ccc(C(=O)NCC2CC2)cc1 |  |  | inhibition at 20 µM [4]: > 90%; MIC50 [5]: 4 µM (≈ 1.93 µg/mL); MIC90 [5]: 6 µM (≈ 2.9 µg/mL)
16 | Cc1cccc(-c2nc(Nc3ccc4c(cnn4C)c3)c3ccccc3n2)n1 | < 0.3 µM | 1.3 µM (≈ 0.476 µg/mL) | Stability [2]: Stable; remaining at 0.5 h, 5 µM [3]: 9%
17 | Cc1cc(Nc2nc(-c3cccc(C)n3)nc3ccccc23)ccn1 | < 0.3 µM | 1.3 µM (≈ 0.426 µg/mL) | 
18 | COc1cccc(-c2nc(Nc3ccncc3)c3ccccc3n2)n1 | 5 µM (≈ 1.65 µg/mL) | > 10 µM | 
19 | Fc1ccc(-c2c(-c3ccccn3)nc3n2CCS3)cc1 |  |  | inhibition at 20 µM [4]: > 90%; MIC50 [5]: 9 µM (≈ 2.68 µg/mL); MIC90 [5]: > 20 µM
20 | c1ccc2c(Nc3ccncc3)nc(-c3cnccn3)nc2c1 | 1 µM (≈ 0.3 µg/mL) | > 10 µM | 
21 | Cc1cccc(-c2nc(Nc3ccc4ncsc4c3)c3ccccc3n2)n1 | < 0.3 µM | 1.3 µM (≈ 0.48 µg/mL) | 
22 | CS(=O)(=O)CCNCc1coc(-c2ccc3ncnc(Nc4ccc(OCc5ccccc5)cc4)c3c2)c1 [GW566221A] |  |  | inhibition at 20 µM [4]: > 90%; MIC90 [5]: 3 µM (≈ 1.59 µg/mL); MIC90 [6]: 7 µM (≈ 3.7 µg/mL)
23 | Cc1cc(-c2nc(Nc3ccncc3)c3ccccc3n2)cs1 | > 10 µM | > 10 µM | 
24 | Cc1cccc(-c2cc3ccccc3c(Nc3ccncc3)n2)n1 | 1 µM (≈ 0.312 µg/mL) | > 10 µM | 
25 | Cc1cccc(-c2nc(Nc3ccc4ncccc4c3)c3ccccc3n2)n1 | 0.3 µM (≈ 0.109 µg/mL) | 5 µM (≈ 1.82 µg/mL) | 
26 | COc1ccc2nc(-c3cccc(C)n3)nc(Nc3ccncc3)c2c1 | < 1 µM | < 1 µM | Stability [2]: Stable; remaining at 0.5 h, 5 µM [3]: 23%

Row | Compound | MIC50 [1] | MIC90 [1] | also measured
27 | Cc1cccc(-c2nc(Oc3ccc4ncsc4c3)c3ccccc3n2)n1 | < 0.3 µM | 0.3 µM (≈ 0.111 µg/mL) | pKd (TGF-beta receptor type-1): < 5.00
28 | CO[C@H]1/C=C/O[C@@]2(C)Oc3c(C)c(O)c4c(O)c(c(/C=N/N5CCN(C)CC5)c(O)c4c3C2=O)NC(=O)/C(C)=C\C=C\[C@H](C)[C@H](O)[C@@H](C)[C@@H](O)[C@@H](C)[C@H](OC(C)=O)[C@@H]1C [RIFAMPIN] |  |  | MIC90 [6]: 0.4 µM (≈ 0.329 µg/mL)
29 | Cc1cccc(-c2nc(Nc3ccc4[nH]ncc4c3)c3ccccc3n2)n1 | < 0.3 µM | 5 µM (≈ 1.76 µg/mL) | Stability [2]: Stable; remaining at 0.5 h, 5 µM [3]: 9%
30 | Cn1cncc1-c1ccc2ncnc(Nc3ccc(OCc4ccccc4)cc3)c2c1 |  |  | inhibition at 20 µM [4]: > 90%; MIC50 [5]: 5 µM (≈ 2.04 µg/mL); MIC90 [5]: 5 µM (≈ 2.04 µg/mL); MIC90 [6]: 11 µM (≈ 4.48 µg/mL)
31 | Nc1nc(-c2ccccn2)c(-c2ccnc3ccccc23)s1 |  |  | inhibition at 20 µM [4]: > 90%; MIC50 [5]: 13 µM (≈ 3.96 µg/mL); MIC90 [5]: 20 µM (≈ 6.09 µg/mL); MIC90 [6]: > 20 µM
32 | Cc1cccc(-c2nc(Nc3ccc4ncn(C)c4c3)c3ccccc3n2)n1 | 0.3 µM (≈ 0.11 µg/mL) | > 10 µM | 
33 | Cc1cccc(-c2nc(Oc3ccc4scnc4c3)c3ccccc3n2)n1 | < 0.3 µM | 0.3 µM (≈ 0.111 µg/mL) | pKd (TGF-beta receptor type-1): < 5.00
34 | Cn1ccc(-c2nc(Nc3ccncc3)c3ccccc3n2)n1 | > 10 µM | > 10 µM | 
35 | Cc1cccc(-c2nc(Nc3ccc4[nH]ccc4c3)c3ccccc3n2)n1 | 1.3 µM (≈ 0.457 µg/mL) | 1.3 µM (≈ 0.457 µg/mL) | 
36 | Clc1cccc(-c2nc(Nc3ccncc3)c3ccccc3n2)c1 | > 10 µM | > 10 µM | 
37 | Cc1cccc(-c2nc(Nc3ccc4occc4c3)c3ccccc3n2)n1 | < 0.3 µM | 1.3 µM (≈ 0.458 µg/mL) | pKd (TGF-beta receptor type-1): < 5.00
38 | Cc1cccc(-c2nc(Nc3ccc4ccsc4c3)c3ccccc3n2)n1 | < 0.3 µM | 0.3 µM (≈ 0.111 µg/mL) | pKd (TGF-beta receptor type-1): < 5.00; Stability [2]: Stable; remaining at 0.5 h, 5 µM [3]: 8%
39 | c1ccc2c(Nc3ccncc3)nc(-c3ccc4c(c3)OCO4)nc2c1 | > 10 µM | > 10 µM | 
40 | COc1ccc2c(Nc3ccncc3)nc(-c3cccc(C)n3)nc2c1 | 1 µM (≈ 0.343 µg/mL) | 2.5 µM (≈ 0.858 µg/mL) | Stability [2]: Stable; remaining at 0.5 h, 5 µM [3]: 12%
41 | Cc1csc(-c2nc(Nc3ccncc3)c3ccccc3n2)n1 | > 10 µM | > 10 µM | 
42 | Cc1cccc(-c2nc(Nc3ccc4c(c3)ncn4C)c3ccccc3n2)n1 | 1.3 µM (≈ 0.476 µg/mL) | 5 µM (≈ 1.83 µg/mL) | pKd (TGF-beta receptor type-1): < 5.00
43 | Cc1cccc(-c2nc(C)cc(Nc3ccncc3)n2)n1 | < 1 µM | > 10 µM | 
44 | Cc1cccc(-c2nc(Nc3ccc4nnn(C)c4c3)c3ccccc3n2)n1 | < 0.3 µM | 0.3 µM (≈ 0.11 µg/mL) | pKd (TGF-beta receptor type-1): < 5.00; Stability [2]: Stable; remaining at 0.5 h, 5 µM [3]: 15%
45 | Clc1cccc(-c2nc(Nc3ccncc3)c3ccccc3n2)n1 | < 1 µM | < 1 µM | Stability [2]: Stable; remaining at 0.5 h, 5 µM [3]: 18%
46 | CN1CCN(Cc2cccc(-c3ccc4c(Nc5ccc(Oc6ccccc6)cc5)ccnc4c3)c2)CC1 |  |  | inhibition at 20 µM [4]: > 90%; MIC90 [5]: 11 µM (≈ 5.51 µg/mL); MIC90 [6]: 6 µM (≈ 3 µg/mL)
47 | Cc1cccc(-c2nc(N(C)c3ccc4ncsc4c3)c3ccccc3n2)n1 | < 0.3 µM | 1.3 µM (≈ 0.499 µg/mL) | pKd (TGF-beta receptor type-1): < 5.00
48 | Cc1cccc(-c2cc(Nc3ccncc3)c3ccccc3n2)n1 | 2.5 µM (≈ 0.781 µg/mL) | > 10 µM | 
49 | Cc1cccc(-c2nc(Nc3ccc4nn[nH]c4c3)c3ccccc3n2)n1 | 1.3 µM (≈ 0.459 µg/mL) | 5 µM (≈ 1.77 µg/mL) | pKd (TGF-beta receptor type-1): < 5.00
50 | Cc1cccc(-c2nc(Nc3ccc4nn(C)cc4c3)c3ccccc3n2)n1 | < 0.3 µM | 1.3 µM (≈ 0.476 µg/mL) | 
51 | c1cncc(-c2nc(Nc3ccncc3)c3ccccc3n2)c1 | > 10 µM | > 10 µM | 
